In ChEMBL document CHEMBL1811814, “Synthesis and evaluation of indole, pyrazole, chromone and pyrimidine based conjugates for tumor growth inhibitory activities--development of highly efficacious cytotoxic agents” (Eur J Med Chem, 2010):

Assays:
Format in all cases: functional
PC-3 = assay: Growth inhibition of human PC3 cells assessed tumor cell growth at 10^-5 M; parameters: scale not given: the % may be the effect or the level left
In short: (§1)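 NCI 60-human-tumor-cell-line panel screen. Each compound was tested at a single concentration of 10^-5 M, and percent growth of tumor cells was recorded for each cell line. Growth inhibition was expressed from these percent-growth values.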

SF-539 = assay: Growth inhibition of human SF539 cells assessed tumor cell growth at 10^-5 M; parameters: scale not given: the % may be the effect or the level left; in short: as §1
OVCAR-3 = assay: Growth inhibition of human OVCAR3 cells
CCRF-CEM = assay: Growth inhibition of human CCRF-CEM cells assessed tumor cell growth at 10^-5 M; parameters: scale not given: the % may be the effect or the level left; in short: as §1
786-0 = assay: Growth inhibition of human 786-0 cells
DU-145 = assay: Growth inhibition of human DU145 cells
SK-MEL-2 = assay: Growth inhibition of human SK-MEL-2 cells
OVCAR-4 [1] = assay: Growth inhibition of human OVCAR4 cells
SNB-19 = assay: Growth inhibition of human SNB19 cells assessed tumor cell growth at 10^-5 M; parameters: scale not given: the % may be the effect or the level left
In short: (§2)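 Single-dose screen at 10^-5 M across the 60 human tumor cell line panel, run to NCI standards. The value is the percent growth of each cell line in the presence of compound. Compounds active at this dose moved on to five-concentration testing (10^-4 to 10^-8 M).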

HT-29 [2] = assay: Growth inhibition of human HT-29 cells assessed tumor cell growth at 10^-5 M; parameters: scale not given: the % may be the effect or the level left; in short: as §1
MDA-MB-468 [3] = assay: Growth inhibition of human MDA-MB-468 cells
UACC-62 [4] = assay: Growth inhibition of human UACC62 cells
COLO 205 = assay: Growth inhibition of human COLO205 cells assessed tumor cell growth at 10^-5 M; parameters: scale not given: the % may be the effect or the level left; in short: as §1
HCC 2998 = assay: Growth inhibition of human HCC2998 cells
SK-OV-3 [5] = assay: Growth inhibition of human SKOV3 cells
TK-10 [6] = assay: Growth inhibition of human TK10 cells
NCI-H226 = assay: Growth inhibition of human NCI-H226 cells assessed tumor cell growth at 10^-5 M; parameters: scale not given: the % may be the effect or the level left; in short: as §1
HCT-116 = assay: Growth inhibition of human HCT116 cells
OVCAR-8 = assay: Growth inhibition of human OVCAR8 cells assessed tumor cell growth at 10^-5 M; parameters: scale not given: the % may be the effect or the level left; in short: as §1
HOP-92 [7] = assay: Growth inhibition of human HOP92 cells assessed tumor cell growth at 10^-5 M; parameters: scale not given: the % may be the effect or the level left; in short: as §1
SR = assay: Growth inhibition of human SR cells assessed tumor cell growth at 10^-5 M; parameters: scale not given: the % may be the effect or the level left; in short: as §2
KM12 [8] = assay: Growth inhibition of human KM12 cells
T47D = assay: Growth inhibition of human T47D cells assessed tumor cell growth at 10^-5 M; parameters: scale not given: the % may be the effect or the level left; in short: as §2
OVCAR-5 [9] = assay: Growth inhibition of human OVCAR5 cells assessed tumor cell growth at 10^-5 M; parameters: scale not given: the % may be the effect or the level left; in short: as §1
SK-MEL-5 = assay: Growth inhibition of human SK-MEL-5 cells
UACC-62 [10] = assay: Growth inhibition of human UACC62 cells assessed tumor cell growth at 10^-5 M; parameters: scale not given: the % may be the effect or the level left; in short: as §2
HL-60(TB) = assay: Growth inhibition of human HL-60(TB) cells
HT-29 [11] = assay: Growth inhibition of human HT-29 cells
OVCAR-4 [12] = assay: Growth inhibition of human OVCAR4 cells assessed tumor cell growth at 10^-5 M; parameters: scale not given: the % may be the effect or the level left; in short: as §1
NCI/ADR-RES [13] = assay: Growth inhibition of human NCI/ADR-RES cells
OVCAR-5 [14] = assay: Growth inhibition of human OVCAR5 cells
SF-268 = assay: Growth inhibition of human SF268 cells assessed tumor cell growth at 10^-5 M; parameters: scale not given: the % may be the effect or the level left; in short: as §1
NCI-H322M = assay: Growth inhibition of human NCI-H322M cells
CAKI-1 [15] = assay: Growth inhibition of human Caki1 cells assessed tumor cell growth at 10^-5 M; parameters: scale not given: the % may be the effect or the level left; in short: as §1
MDA-MB-231 = assay: Growth inhibition of human MDA-MB-231 cells assessed tumor cell growth at 10^-5 M; parameters: scale not given: the % may be the effect or the level left; in short: as §1
A549 = assay: Growth inhibition of human A549 cells
SK-OV-3 [16] = assay: Growth inhibition of human SKOV3 cells assessed tumor cell growth at 10^-5 M; parameters: scale not given: the % may be the effect or the level left; in short: as §1
TK-10 [17] = assay: Growth inhibition of human TK10 cells assessed tumor cell growth at 10^-5 M; parameters: scale not given: the % may be the effect or the level left; in short: as §2
HCT-15 = assay: Growth inhibition of human HCT15 cells
UO-31 = assay: Growth inhibition of human UO31 cells
KM12 [18] = assay: Growth inhibition of human KM12 cells assessed tumor cell growth at 10^-5 M; parameters: scale not given: the % may be the effect or the level left; in short: as §1
HOP-62 = assay: Growth inhibition of human HOP62 cells
NCI-H23 = assay: Growth inhibition of human NCI-H23 cells assessed tumor cell growth at 10^-5 M; parameters: scale not given: the % may be the effect or the level left; in short: as §1
MDA-MB-435 = assay: Growth inhibition of human MDA-MB-435 cells
SW-620 = assay: Growth inhibition of human SW620 cells
SF-295 [19] = assay: Growth inhibition of human SF295 cells assessed tumor cell growth at 10^-5 M; parameters: scale not given: the % may be the effect or the level left; in short: as §1
HOP-92 [20] = assay: Growth inhibition of human HOP92 cells
NCI/ADR-RES [21] = assay: Growth inhibition of human NCI/ADR-RES cells assessed tumor cell growth at 10^-5 M; parameters: scale not given: the % may be the effect or the level left; in short: as §1
SF-295 [22] = assay: Growth inhibition of human SF295 cells
MDA-MB-468 [23] = assay: Growth inhibition of human MDA-MB-468 cells assessed tumor cell growth at 10^-5 M; parameters: scale not given: the % may be the effect or the level left; in short: as §1
K562 = assay: Growth inhibition of human K562 cells assessed tumor cell growth at 10^-5 M; parameters: scale not given: the % may be the effect or the level left; in short: as §1
CAKI-1 [24] = assay: Growth inhibition of human Caki1 cells
SNB-75 = assay: Growth inhibition of human SNB75 cells
[25] = read-out: LC50 (the source's name)

SMILES: CC1=NN(c2cccc(Cl)c2)C(=O)/C1=C\C=C\c1ccccc1
- Activity (PC-3): 45.45%
- Activity (SF-539): 21.62%
- GI50 (OVCAR-3): 2100 nM
- CC50 (OVCAR-3; [25]): 8.9 µM
- Activity (CCRF-CEM): 2.35%
- GI50 (786-0): 2100 nM
- CC50 (786-0; [25]): 10.2 µM
- GI50 (DU-145): 2800 nM
- CC50 (DU-145; [25]): 53.7 µM
- GI50 (SK-MEL-2): 3.8 µM
- CC50 (SK-MEL-2; [25]): > 100 µM
- GI50 (OVCAR-4 [1]): 3.3 µM
- CC50 (OVCAR-4 [1]; [25]): > 100 µM
- Activity (SNB-19): 37.51%
- Activity (HT-29 [2]): -29.51%
- GI50 (MDA-MB-468 [3]): 1600 nM
- CC50 (MDA-MB-468 [3]; [25]): 39.8 µM
- GI50 (UACC-62 [4]): 1700 nM
- CC50 (UACC-62 [4]; [25]): 8.5 µM
- Activity (COLO 205): 11.57%
- GI50 (HCC 2998): 1900 nM
- CC50 (HCC 2998; [25]): 6.3 µM
- GI50 (SK-OV-3 [5]): 3.2 µM
- CC50 (SK-OV-3 [5]; [25]): > 100 µM
- GI50 (TK-10 [6]): 3.1 µM
- CC50 (TK-10 [6]; [25]): > 100 µM
- Activity (NCI-H226): 3.87%
- GI50 (HCT-116): 1500 nM
- CC50 (HCT-116; [25]): 6.1 µM
- Activity (OVCAR-8): 0.37%
- Activity (HOP-92 [7]): 101.34%
- Activity (SR): 10.62%
- GI50 (KM12 [8]): 1600 nM
- CC50 (KM12 [8]; [25]): 5.8 µM
- Activity (T47D): 41.86%
- Activity (OVCAR-5 [9]): 143.86%
- GI50 (SK-MEL-5): 2200 nM
- CC50 (SK-MEL-5; [25]): 20.8 µM
- Activity (UACC-62 [10]): 28.21%
- GI50 (HL-60(TB)): 3.1 µM
- CC50 (HL-60(TB); [25]): > 100 µM
- GI50 (HT-29 [11]): 2900 nM
- CC50 (HT-29 [11]; [25]): > 100 µM
- Activity (OVCAR-4 [12]): -20.79%
- GI50 (NCI/ADR-RES [13]): 3.3 µM
- CC50 (NCI/ADR-RES [13]; [25]): > 100 µM
- GI50 (OVCAR-5 [14]): 2800 nM
- CC50 (OVCAR-5 [14]; [25]): > 100 µM
- Activity (SF-268): 75.5%
- GI50 (NCI-H322M): 28.1 µM
- CC50 (NCI-H322M; [25]): > 100 µM
- Activity (CAKI-1 [15]): 52.22%
- Activity (MDA-MB-231): 13.67%
- GI50 (A549): 16.2 µM
- CC50 (A549; [25]): > 100 µM
- Activity (SK-OV-3 [16]): 48.42%
- Activity (TK-10 [17]): 44.8%
- GI50 (HCT-15): 2200 nM
- CC50 (HCT-15; [25]): > 100 µM
- GI50 (UO-31): 1600 nM
- CC50 (UO-31; [25]): 7.5 µM
- Activity (KM12 [18]): 16.12%
- GI50 (HOP-62): 3.1 µM
- CC50 (HOP-62; [25]): 57.5 µM
- Activity (NCI-H23): 26.27%
- GI50 (MDA-MB-435): 2500 nM
- CC50 (MDA-MB-435; [25]): > 100 µM
- GI50 (SW-620): 1700 nM
- CC50 (SW-620; [25]): 6.7 µM
- Activity (SF-295 [19]): 101.1%
- GI50 (HOP-92 [20]): 4.6 µM
- CC50 (HOP-92 [20]; [25]): > 100 µM
- Activity (NCI/ADR-RES [21]): -17.49%
- GI50 (SF-295 [22]): 3.1 µM
- CC50 (SF-295 [22]; [25]): > 100 µM
- Activity (MDA-MB-468 [23]): 9.96%
- Activity (K562): 76.92%
- GI50 (CAKI-1 [24]): 1900 nM
- CC50 (CAKI-1 [24]; [25]): > 100 µM
- GI50 (SNB-75): 7 µM
- CC50 (SNB-75; [25]): > 100 µM
